Rin1-Abl PPI inh = inhibitors of Rin1-Abl protein binding, primary screen, biochemical, TR-FRET. Tyrosine-protein kinase ABL1 (Homo sapiens) + Ras and Rab interactor 1 (Homo sapiens), …. inhibition, % at 7.35 µM. hit rate 0.4% among 360,000; in the data active = inhibition above about 5%, passing the limit was not always enough
Target sequence (P00519 whole entry, looked up): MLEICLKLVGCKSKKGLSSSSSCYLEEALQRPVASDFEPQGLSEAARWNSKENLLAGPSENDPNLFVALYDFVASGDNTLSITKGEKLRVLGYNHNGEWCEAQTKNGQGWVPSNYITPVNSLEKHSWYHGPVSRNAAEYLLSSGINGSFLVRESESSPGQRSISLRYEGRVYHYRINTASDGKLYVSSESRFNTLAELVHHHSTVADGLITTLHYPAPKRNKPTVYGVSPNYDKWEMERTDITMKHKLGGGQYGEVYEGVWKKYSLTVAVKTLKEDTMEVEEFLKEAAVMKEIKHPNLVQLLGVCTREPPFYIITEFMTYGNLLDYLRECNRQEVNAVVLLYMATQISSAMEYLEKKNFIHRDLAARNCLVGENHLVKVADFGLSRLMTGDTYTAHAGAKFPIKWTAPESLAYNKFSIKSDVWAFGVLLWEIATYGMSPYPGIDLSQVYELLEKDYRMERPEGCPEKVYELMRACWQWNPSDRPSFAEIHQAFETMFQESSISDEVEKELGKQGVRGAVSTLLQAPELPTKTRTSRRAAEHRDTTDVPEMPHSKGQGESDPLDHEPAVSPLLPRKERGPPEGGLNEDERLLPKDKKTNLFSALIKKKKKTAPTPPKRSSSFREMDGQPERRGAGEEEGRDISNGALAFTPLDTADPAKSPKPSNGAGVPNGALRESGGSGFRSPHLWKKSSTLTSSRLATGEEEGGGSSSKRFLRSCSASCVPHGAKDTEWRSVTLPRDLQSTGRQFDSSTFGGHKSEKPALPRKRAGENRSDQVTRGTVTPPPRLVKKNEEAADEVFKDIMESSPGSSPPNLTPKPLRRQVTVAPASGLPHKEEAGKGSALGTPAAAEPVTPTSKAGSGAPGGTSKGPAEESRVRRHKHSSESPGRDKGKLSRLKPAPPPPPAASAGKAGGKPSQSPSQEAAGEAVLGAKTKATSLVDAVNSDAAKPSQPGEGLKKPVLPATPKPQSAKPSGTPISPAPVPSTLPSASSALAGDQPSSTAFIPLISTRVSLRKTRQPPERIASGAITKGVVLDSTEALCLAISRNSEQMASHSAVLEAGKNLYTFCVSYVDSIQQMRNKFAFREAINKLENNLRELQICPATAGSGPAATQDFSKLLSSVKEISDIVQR
Target sequence (Q13671 whole entry, looked up): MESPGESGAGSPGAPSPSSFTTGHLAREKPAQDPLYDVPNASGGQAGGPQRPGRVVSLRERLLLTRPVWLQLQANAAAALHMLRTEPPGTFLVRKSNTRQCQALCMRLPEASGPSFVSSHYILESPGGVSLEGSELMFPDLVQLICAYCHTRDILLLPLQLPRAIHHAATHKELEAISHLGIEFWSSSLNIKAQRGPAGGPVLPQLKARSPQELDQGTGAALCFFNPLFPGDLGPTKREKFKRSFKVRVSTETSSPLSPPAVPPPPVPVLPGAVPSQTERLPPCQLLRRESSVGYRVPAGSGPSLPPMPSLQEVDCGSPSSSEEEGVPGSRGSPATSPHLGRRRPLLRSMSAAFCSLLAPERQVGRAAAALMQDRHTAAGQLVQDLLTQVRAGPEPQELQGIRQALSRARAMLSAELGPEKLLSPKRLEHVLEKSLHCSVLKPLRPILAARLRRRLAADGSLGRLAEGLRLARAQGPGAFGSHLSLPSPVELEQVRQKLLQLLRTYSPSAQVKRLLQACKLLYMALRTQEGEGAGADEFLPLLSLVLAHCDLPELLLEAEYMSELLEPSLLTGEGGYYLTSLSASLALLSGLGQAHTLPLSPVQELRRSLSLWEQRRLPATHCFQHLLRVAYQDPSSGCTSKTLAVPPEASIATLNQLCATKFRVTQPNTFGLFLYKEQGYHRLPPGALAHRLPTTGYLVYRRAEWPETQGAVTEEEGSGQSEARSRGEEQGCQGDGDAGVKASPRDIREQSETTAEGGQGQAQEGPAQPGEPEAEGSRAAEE
Arr AP2 block = inhibitors of beta-arrestin/AP2 binding, primary screen, biochemical, GPCR trafficking, flow cytometry. beta-arrestin 1 C-terminal peptide binding to AP2 beta2-adaptin appendage (human). hit rate 0.31% among 340,000. FITC-arrestin peptide / GST-AP2 beads; AP2 beta2 appendage carries R879A mutation. inhibition, % at 10 µM;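 active = inhibition above a set limit, near 3 SD of compounds lacking own fluorescence, cut at about 54% in these data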;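 also: plate controls were DMSO wells for no effect and 5 µM unlabelled arrestin peptide for full effect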
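Measured by: flow cytometry, FL1 (488/535 nm); Material: AP2 appendage R879A on GSH beads; Evaluation: percent response; Timing: pre-incubation 12 min, peptide binding 1 h, room temperature; Also added: 50 nM FITC-arrestin peptide; Medium: PBS with 0.05% Tween 20 and 0.1% BSA.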
ABHD5-PLIN5 inh = ABHD5-PLIN5 interaction inhibitors, primary screen, cell lysate, split luciferase complementation, luminescence; Perilipin-5 (Homo sapiens) + 1-acylglycerol-3-phosphate O-acyltransferase ABHD5 (Homo …; Split G. princeps luciferase complementation, 4 h; inhibition, % at 4 µM; hit rate 0.78% among 360,000; AID 602281, 2012;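 active = inhibition above the mean inhibition across every tested compound plus 3 SD, cut at about 22% in these data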;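 also: 0% = DMSO only wells and the 100% control is not disclosed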
UHRF1 MBD2 ctr = UHRF1 methylated DNA binding inhibitors, primary screen, counter-screen for MBD2 inhibitor project, biochemical, TR-FRET, human UHRF1, single concentration | inhibition, % at 4.4 µM | hit rate 0.75% among 370,000 | UHRF1 binding to methylated oligo | E3 ubiquitin-protein ligase UHRF1 (Homo sapiens), Q96T88; in the data active = inhibition above about 21%;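 also: UHRF1 SRA domain binding a hemimethylated CpG hairpin DNA probe; 0% = median of test compound wells and 100% = reference inhibitor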
Beta2AR agonist = beta2AR agonists driving receptor internalization, primary screen, cell-based, FAP fluorogen, flow cytometry; Beta-2 adrenergic receptor (Homo sapiens), P07550; response, % (no concentration beside the values); hit rate 0.43% among 340,000; Am2.2-beta2AR cells;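 active = response above a set limit, near 3 SD of response in nonfluorescent compounds, cut at about 42% in these data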
MBD2 inh = inhibitors of MBD2 binding to methylated DNA, primary screen, biochemical, TR-FRET, DNA-binding domain, human | Methyl-CpG-binding domain protein 2 (Homo sapiens), Q9UBB5 | MBD2 binding to methylated oligonucleotide | inhibition, % at 4.4 µM | hit rate 0.31% among 370,000 | AID 686964, 2013; in the data active = inhibition above about 13%
Numbers without * were called inactive; x = not tested or not shown; ! = a repeat was not active. Rows were chosen to be rich in hits. Some 2.5% of all compounds tested hit in one or more screens of this group.

SMILES	Rin1-Abl PPI inh	Arr AP2 block	ABHD5-PLIN5 inh	UHRF1 MBD2 ctr	Beta2AR agonist	MBD2 inh
Cc1nc2c(=O)[nH]c(=S)[nH]c2[nH]c1=O	7.6	15.4	-6.1	85.0*	-2.2	48.2*
CCC[C@@H](/C=C/C(=O)OC(C)(C)C)Sc1ccccc1OC	x	x	x	-1.3	x	1.6
Nc1ccc2nc(SCC(=O)c3ccccc3)sc2c1	-5.3	-8.1	-7.5	-6.8	7.4	-2.7
COC(=O)c1cc(-c2cc(F)cc(OC)c2)c(=O)n2c1CCC2	x	x	x	-2.2	x	-2.2
COC(=O)C1=C(C)N(Cc2ccccc2)C(=NCc2cccc(Cl)c2)N[C@H]1c1cccc(F)c1	3.6	33.0	5.9	x	48.3*	x
CCCC[C@H]1C2CC(OC(=O)Nc3ccc4c(c3)OCO4)C(C2)[C@H]2CCCCN21 (some centres undefined)	x	x	x	-1.8	x	3.1
O=Cc1cccc(OCc2cn(CC(=O)c3ccc(O)cc3)nn2)c1	-0.2	x	14.8	23.9*	x	12.2
COC(=O)C(=C/C=C/c1ccco1)C(=O)OC	-0.3	8.7	22.8*	-4.1	7.3	-0.2
O=c1oc(/C=C/c2ccco2)nc2sc3c(c12)CCC3	-0.4	-5.6	2.2	40.1*	-7.1	12.1
CCCCC(C(=O)NC(=O)NCc1ccccc1)N1C(=O)c2ccccc2C1=O (centres undefined)	-3.9	2.1	-2.8	22.7*	-8.0	11.7
C#CC1(O)C2C=C(OC)C(=O)C1C(c1ccccc1)C2C (centres undefined)	x	x	x	0.9	x	-1.6
COc1ccc(C(CCN2CCCC2)c2c(OC)cc(OC)c3c(-c4ccccc4)cc(=O)oc23)cc1 (centres undefined)	0.6	1.2	20.2	-1.3	13.1	4.8
CCN(CC)c1ccc(/C=C/C(=O)c2cccnc2)cc1	0.6	12.8	12.2	-2.9	14.2	-2.2
COc1ccc(OC)c(NC(=O)C2CC(=O)N(c3ccc(Br)cc3)C2)c1 (centres undefined)	0.9	8.4	2.6	-1.7	-4.2	-0.1
Nc1ccc(N=Nc2ccccc2)cc1[N+](=O)[O-]	-2.8	-12.1	0.6	-2.0	-0.4	-1.9
C=C(CN(C)C)C(=O)c1ccc(C)cc1C	4.1	-6.3	59.8*	-1.5	29.4	1.7
O=C(c1cc(Cl)cc(Cl)c1)N1CC[C@H]2[C@H](CCCN2Cc2ccc(F)cc2)C1	x	x	x	-2.0	x	-2.4
CCOc1ccc(-c2nn(-c3ccccc3)cc2/C=C2\SC(N)=NC2=O)cc1C	1.3	9.7	7.5	-1.1	58.6*	-3.6
N#Cc1c(-c2ccccc2)nc(SCC(=O)NC2CCCCC2)[nH]c1=O	-2.2	16.5	2.0	1.2	-6.3	2.2
COC(=O)c1ccc(S(=O)(=O)N2CCC(NC(=O)COc3ccc(F)cc3)CC2)cc1	x	x	x	2.2	x	1.7
CN(C)c1nc(C=C(C#N)C#N)c(Cl)n1-c1ccc(F)cc1	-3.0	8.8	2.1	1.6	52.4*	-1.3
CCOC(=O)c1c(C)[nH]c(C(=O)COC(=O)/C=C/c2ccc3c(c2)OCO3)c1C	3.0	25.2	0.2	-2.7	53.3*	1.6
Nc1ccc2nc(SCc3ccccc3F)sc2c1	-1.9	-18.6	0.9	22.8*	5.0	-1.2
COc1ccc(C(=O)/C=C/C(=O)N(CC(=O)NC2CCCCC2)Cc2ccccc2OC)c(O)c1	1.9	3.7	3.4	0.6	94.9*	0.1
CCOc1ccc(/C=C2/SC(=S)N(n3c(C)ccc3C)C2=O)cc1	6.3	2.5	-7.7	-1.2	8.4	-2.5
SMILES	Rin1-Abl PPI inh	Arr AP2 block	ABHD5-PLIN5 inh	UHRF1 MBD2 ctr	Beta2AR agonist	MBD2 inh
Cc1oc(CC(C)C)cc1C(N)=O	0.5	46.9	-0.4	26.3*	-12.6	5.3
CSc1nc(NCc2ccco2)c2sc3nc(C(C)C)c4c(c3c2n1)CC(C)(C)OC4	-3.0	10.2	-4.9	1.9	10.2	-0.9
O=C(/C=C/c1cccnc1)c1ccc(NC(=O)c2cccc(Br)c2)cc1	0.9	-8.2	50.0*	-3.5	8.2	-2.9
Clc1ccc([C@H]2OC[C@@]3(CNCc4ccccc4)CS[C@H](c4ccc(Cl)cc4)N23)cc1	x	x	x	0.5	x	-2.7
CCNC(=S)NNC(=O)CSc1nnc(-c2ccccc2)n1-c1ccc(Cl)cc1	x	x	x	-4.6	x	-4.7
COC(=O)c1ccc(/C=C/C(=O)c2ccc(OC)cc2)cc1	-4.1	2.8	8.2	2.8	16.0	3.6
COc1ccc(/C=C/c2nc(-c3ccccc3O)n[nH]2)cc1	0.8	-0.1	-1.1	66.0*	-7.9	3.7
COC(=O)[C@]12C[C@H](CC(=O)N3CCOCC3)C(=O)N(Cc3ccco3)C1=C[C@H](COCc1ccccc1)O[C@@H]2C	x	x	x	0.4	x	0.1
N/C(Cc1ccc(Cl)cc1Cl)=N\OC(=O)Cc1cccs1	0.9	-1.5	-9.7	57.5*	0.8	3.0
O=C(Cn1nnc(-c2ccc(N3CCOCC3)cc2)n1)c1cccc(F)c1	x	x	x	0.4	x	0.1
O=C(NCC1COc2ccccc2O1)c1ccc(NC(=O)c2c(Cl)cccc2Cl)cc1 (centres undefined)	x	x	x	-1.0	x	-4.5
O=[N+]([O-])c1ccc(N=Nc2c(Cl)cc(O)cc2Cl)cc1	-2.9	-7.9	3.0	-5.2	54.9*	-2.4
Cc1ccc(S(=O)(=O)CCC(=O)OCC(=O)c2ccc(F)cc2)cc1	1.2	-13.4	-1.4	2.3	7.1	4.3
Cc1oc(C(C)(C)C)cc1C(=O)Nc1cccc(/C=C\C(=O)O)c1	-3.7	5.2	22.7*	0.1	-24.4	-5.6
CC(=O)N1CC=CC1(C)C(=O)O (centres undefined)	1.5	16.4	0.2	30.9*	-9.9	-1.6
CC(C)CCNC(=O)C1COC(O)(C(Cc2ccccc2)NC(=O)[C@@H](NC(=O)OCc2ccccc2)C(C)C)CN1 (some centres undefined)	x	x	x	0.0	x	-1.9
O=c1c2cc3cc(Cl)ccc3nc2ncn1N1CCCCC1	x	x	x	-2.6	x	-2.3
Cc1ccccc1N1CC2=C(C1=O)C(c1ccccc1)NC(=O)N2C (centres undefined)	-0.1	-0.6	7.5	2.5	-13.3	-0.4
CC(C)C[C@@H](CNCC(=O)[C@H](Cc1ccccc1)NC(=O)c1[nH]cnc1C(=O)N[C@@H](C)CN)NC(=O)c1nc[nH]c1C(=O)N[C@@H](C)C(=O)O	-2.8	-7.3	8.7	22.6*	-0.2	9.0
CN(C)C1=NC[C@H](Cc2ccccc2)N1CCCC1CCCC1	6.0	4.7	15.5	22.9*	25.8	12.3
COCC(C)n1c(C)cc(C(=O)COC(=O)CCc2nc3ccccc3c(=O)[nH]2)c1C (centres undefined)	-1.5	-0.3	2.1	26.0*	6.9	1.1

Screens deposited in PubChem by several laboratories.
